Where two headings read alike, the source gives them in different places. Each block holds one molecule with its values, some of them ahead of it.
What was measured:
[1] = test system: three human malignant melanoma cell lines and three breast cancer cell lines; assay: MTS cell proliferation assay, average over the panel; type: cell-based; settings: for IC50: read-out: average IC50
A375/TxR cells [2] = assay: Annexin V-FITC/PI apoptosis detection; type: cell-based, human; settings: 10 nM, 24 h; untreated […]
[3] = target: purified porcine brain tubulin (Sus scrofa, UniProt P02554+Q2XVP4); assay: Cell-free tubulin polymerization assay; type: biochemical; settings: 10 μM, tubulin 3 mg/mL, GTP 1 mM, 1 h
[4] = Liver microsome stability assay, human; settings: for fold improvement of half-life in human liver microsomes: compared to parent compound CH-2-77
CYP2C9 = CYP2C9 (Homo sapiens, UniProt P11712); assay: CYP inhibition, CYP2C9; type: in vitro ADME; settings: at 10 μM, HLM, diclofenac substrate
CYP2C19 = CYP2C19 (Homo sapiens, UniProt P33261); assay: CYP inhibition, CYP2C19; type: in vitro ADME; settings: at 10 μM, HLM, omeprazole substrate
A375/TxR cells [5] = assay: Cell cycle analysis by flow cytometry; type: cell-based, human; settings: 24 h; controls 10 nM, 60c 2.5, 5, 10 nM
[6] = Systemic toxicity in A375/TxR tumor-bearing mice; type: in vivo, NSG mice; settings: for histology of major organs (lung, liver, kidney, heart, spleen), H&E: paclitaxel 10 mg/kg, 60c 10 or 20 mg/kg IP
Outline: (§1)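 Hosts were NSG mice aged 5–6 weeks. At ~100 mm3 mice were randomized by weight and volume into four groups (3 male + 3 female each). Test compound vehicle was PEG300:Tween 80:saline 3:1:6. Dosing was IP three times weekly. The study ended when vehicle tumors neared ~1000 mm3.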

A375/TxR xenograft [7] = assay: A375/TxR xenograft antitumor efficacy; type: in vivo, NSG mice; settings: for average tumor weight: vehicle 2.0 g; for tumor necrosis (H&E of excised tumors): 60c 10 and 20 mg/kg, paclitaxel 10 mg/kg
Outline: as §1

A375/TxR xenograft [8] = assay: Spontaneous metastasis in A375/TxR xenograft model; type: in vivo, NSG mice; settings: for mice that developed liver metastases: n = 6
Outline: as §1

CYP2D6 = CYP2D6 (Homo sapiens, UniProt P10635); assay: CYP inhibition, CYP2D6; type: in vitro ADME; settings: at 10 μM, HLM, dextromethorphan substrate
CYP2B6 = CYP2B6 (Homo sapiens, UniProt P20813); assay: CYP inhibition, CYP2B6; type: in vitro ADME; settings: at 10 μM, HLM, bupropion substrate
TA1535 = assay: AMES fluctuation test, TA1535; design: species or system bacteria; settings: strain TA1535
TA98 = assay: AMES fluctuation test, TA98; design: species or system bacteria; settings: strain TA98
TA1537 = assay: AMES fluctuation test, TA1537; design: species or system bacteria; settings: strain TA1537
CYP1A = CYP1A (Homo sapiens, UniProt P05177); assay: CYP inhibition, CYP1A; type: in vitro ADME; settings: at 10 μM, HLM, phenacetin substrate
CYP3A = assay: CYP inhibition, CYP3A; type: in vitro ADME, human; settings: at 10 μM, HLM
A100 = assay: AMES fluctuation test, A100; design: species or system bacteria; settings: strain A100
M14/LCC6MDR1 = assay: MTS cell proliferation assay, M14/LCC6MDR1; type: cell-based; settings: Homo sapiens, 72 h, read-out: IC50, M14/LCC6MDR1
MDA-MB-231 = assay: MTS cell proliferation assay, MDA-MB-231; type: cell-based, human; settings: read-out: IC50 ± SEM, MDA-MB-231, breast cancer cell line, 72 h, n = 4
MDA-MB-453 = assay: MTS cell proliferation assay, MDA-MB-453; type: cell-based, human; settings: read-out: IC50 ± SEM, MDA-MB-453, breast cancer cell line, 72 h, n = 4
A375 = assay: MTS cell proliferation assay, A375; type: cell-based, human; settings: read-out: IC50 ± SEM, A375, melanoma cell line, 72 h, n = 4
SKBR3 = assay: MTS cell proliferation assay, SKBR3; type: cell-based, human; settings: read-out: IC50 ± SEM, SKBR3, breast cancer cell line, 72 h, n = 4
[9] = Liver microsome stability assay, mouse; settings: 0.5 mg/mL protein, 10 μM compound, NADPH
M14 = assay: MTS cell proliferation assay, M14; type: cell-based, human; settings: read-out: IC50 ± SEM, M14, melanoma cell line, 72 h, n = 4
RPMI7951 = assay: MTS cell proliferation assay, RPMI7951; type: cell-based, human; settings: read-out: IC50 ± SEM, RPMI7951, melanoma cell line, 72 h, n = 4

Sequence of purified porcine brain tubulin (Q2XVP4 whole entry): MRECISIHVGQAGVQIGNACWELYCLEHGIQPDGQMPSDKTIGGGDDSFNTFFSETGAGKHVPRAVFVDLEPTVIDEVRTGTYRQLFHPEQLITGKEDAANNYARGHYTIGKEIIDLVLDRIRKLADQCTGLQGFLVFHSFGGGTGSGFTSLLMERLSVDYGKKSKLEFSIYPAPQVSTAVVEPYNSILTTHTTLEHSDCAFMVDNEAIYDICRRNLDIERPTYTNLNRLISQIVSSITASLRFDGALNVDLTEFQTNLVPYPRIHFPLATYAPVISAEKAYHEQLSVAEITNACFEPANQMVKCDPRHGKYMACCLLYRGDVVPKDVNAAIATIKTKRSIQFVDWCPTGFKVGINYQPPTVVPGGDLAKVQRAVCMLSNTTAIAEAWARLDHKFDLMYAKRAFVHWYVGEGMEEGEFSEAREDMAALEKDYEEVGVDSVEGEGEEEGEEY
Sequence of purified porcine brain tubulin (P02554 whole entry): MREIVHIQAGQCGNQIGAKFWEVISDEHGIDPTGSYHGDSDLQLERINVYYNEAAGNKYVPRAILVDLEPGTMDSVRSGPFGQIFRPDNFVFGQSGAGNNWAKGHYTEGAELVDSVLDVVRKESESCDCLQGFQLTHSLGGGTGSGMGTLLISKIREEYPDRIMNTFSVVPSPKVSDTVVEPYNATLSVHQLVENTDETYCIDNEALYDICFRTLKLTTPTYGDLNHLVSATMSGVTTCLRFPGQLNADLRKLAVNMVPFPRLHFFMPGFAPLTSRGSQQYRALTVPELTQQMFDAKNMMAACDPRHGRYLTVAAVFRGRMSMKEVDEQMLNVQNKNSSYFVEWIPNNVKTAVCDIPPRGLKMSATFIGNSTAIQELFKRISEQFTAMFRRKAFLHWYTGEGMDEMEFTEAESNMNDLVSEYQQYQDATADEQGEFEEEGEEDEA
Sequence of CYP2D6 (P10635 whole entry): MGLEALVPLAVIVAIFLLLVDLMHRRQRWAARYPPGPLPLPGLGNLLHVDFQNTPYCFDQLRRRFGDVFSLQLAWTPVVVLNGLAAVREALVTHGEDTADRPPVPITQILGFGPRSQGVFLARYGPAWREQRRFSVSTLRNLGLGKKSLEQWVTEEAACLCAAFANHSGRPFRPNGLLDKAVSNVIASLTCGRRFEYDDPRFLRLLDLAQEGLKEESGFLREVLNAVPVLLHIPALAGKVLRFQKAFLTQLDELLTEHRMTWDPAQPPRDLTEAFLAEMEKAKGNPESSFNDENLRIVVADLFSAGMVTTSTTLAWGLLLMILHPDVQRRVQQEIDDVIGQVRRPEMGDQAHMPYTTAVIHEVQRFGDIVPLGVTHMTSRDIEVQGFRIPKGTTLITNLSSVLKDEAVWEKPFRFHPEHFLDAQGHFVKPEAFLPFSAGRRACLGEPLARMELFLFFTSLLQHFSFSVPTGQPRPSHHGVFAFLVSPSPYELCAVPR
Sequence of CYP2C19 (P33261 whole entry): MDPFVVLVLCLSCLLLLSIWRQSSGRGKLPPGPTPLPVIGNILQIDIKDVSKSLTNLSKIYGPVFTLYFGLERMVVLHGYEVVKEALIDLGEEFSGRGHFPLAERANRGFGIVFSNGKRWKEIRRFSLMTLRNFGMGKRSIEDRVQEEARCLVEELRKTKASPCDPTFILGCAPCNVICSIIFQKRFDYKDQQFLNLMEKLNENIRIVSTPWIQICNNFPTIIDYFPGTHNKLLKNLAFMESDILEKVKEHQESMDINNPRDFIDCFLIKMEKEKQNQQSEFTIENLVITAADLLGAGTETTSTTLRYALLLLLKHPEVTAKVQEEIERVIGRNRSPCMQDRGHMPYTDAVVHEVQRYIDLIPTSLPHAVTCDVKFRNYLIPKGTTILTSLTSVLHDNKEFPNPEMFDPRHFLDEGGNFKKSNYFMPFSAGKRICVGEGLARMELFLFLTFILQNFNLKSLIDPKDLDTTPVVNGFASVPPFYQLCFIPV
Sequence of CYP2C9 (P11712 whole entry): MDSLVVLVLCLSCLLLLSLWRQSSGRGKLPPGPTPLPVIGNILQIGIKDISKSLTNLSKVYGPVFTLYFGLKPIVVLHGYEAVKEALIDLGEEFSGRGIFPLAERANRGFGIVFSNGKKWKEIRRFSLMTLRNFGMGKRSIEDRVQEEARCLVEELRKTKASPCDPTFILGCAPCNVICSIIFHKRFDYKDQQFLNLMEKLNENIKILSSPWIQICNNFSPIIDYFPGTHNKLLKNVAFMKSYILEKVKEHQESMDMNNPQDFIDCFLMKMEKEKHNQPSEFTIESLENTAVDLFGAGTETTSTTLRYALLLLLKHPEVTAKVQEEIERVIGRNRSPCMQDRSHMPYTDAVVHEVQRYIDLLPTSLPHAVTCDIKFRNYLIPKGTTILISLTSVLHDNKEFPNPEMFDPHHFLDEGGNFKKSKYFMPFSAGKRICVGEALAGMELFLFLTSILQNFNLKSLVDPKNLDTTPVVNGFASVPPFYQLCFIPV
Sequence of CYP2B6 (P20813 whole entry): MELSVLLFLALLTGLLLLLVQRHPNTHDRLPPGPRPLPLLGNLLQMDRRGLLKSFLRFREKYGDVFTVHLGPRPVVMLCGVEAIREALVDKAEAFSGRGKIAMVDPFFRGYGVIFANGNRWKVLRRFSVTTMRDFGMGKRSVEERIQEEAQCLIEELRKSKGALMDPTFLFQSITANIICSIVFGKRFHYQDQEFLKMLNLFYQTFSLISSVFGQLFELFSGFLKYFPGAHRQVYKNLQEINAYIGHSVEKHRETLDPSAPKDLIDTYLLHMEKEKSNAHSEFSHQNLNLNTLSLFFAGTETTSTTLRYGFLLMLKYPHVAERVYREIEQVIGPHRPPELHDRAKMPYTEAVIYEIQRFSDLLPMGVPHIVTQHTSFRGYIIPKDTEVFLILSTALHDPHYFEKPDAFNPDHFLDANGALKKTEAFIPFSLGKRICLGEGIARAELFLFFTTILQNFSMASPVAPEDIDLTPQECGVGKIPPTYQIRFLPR
Sequence of CYP1A (P05177 whole entry): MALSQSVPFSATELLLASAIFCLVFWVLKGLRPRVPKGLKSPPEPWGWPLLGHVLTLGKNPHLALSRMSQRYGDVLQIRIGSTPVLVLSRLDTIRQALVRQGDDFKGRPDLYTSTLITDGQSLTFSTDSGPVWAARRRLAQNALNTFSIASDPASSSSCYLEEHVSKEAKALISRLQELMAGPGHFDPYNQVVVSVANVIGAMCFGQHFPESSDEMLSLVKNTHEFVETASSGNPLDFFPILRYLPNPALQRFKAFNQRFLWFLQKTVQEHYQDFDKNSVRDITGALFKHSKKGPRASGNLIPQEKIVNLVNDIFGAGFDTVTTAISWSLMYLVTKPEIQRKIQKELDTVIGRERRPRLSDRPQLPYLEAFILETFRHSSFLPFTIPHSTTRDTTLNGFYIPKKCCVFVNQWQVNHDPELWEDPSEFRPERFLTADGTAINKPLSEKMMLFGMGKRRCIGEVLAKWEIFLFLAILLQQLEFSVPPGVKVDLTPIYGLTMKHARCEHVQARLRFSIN

- IC50 ([1]; Homo sapiens): 3.7 nM
Molecule: COc1cc(C(=O)c2cccc(-c3ccc(C)cc3)n2)cc(OC)c1OC [CH-2–1, (6-(p-Tolyl)pyridin-2-yl)(3,4,5-trimethoxyphenyl)methanone, reference compound]

- IC50 ([1]; Homo sapiens): 2.5 nM
- effect on tubulin polymerization [3]: interfered with tubulin polymerization
Molecule: COc1cc(C(=O)c2cccc(-c3ccc(C)c(O)c3)n2)cc(OC)c1OC [CH-2–77]
- apoptotic cells (A375/TxR cells [2]): 51.1%

- IC50 ([1]; Homo sapiens): 48.7 nM
Molecule: COc1cc(C(=O)c2cccc(-c3ccc(N(C)C)cc3)n2)cc(OC)c1OC [Compound 4c, (6-(4-(Dimethylamino)phenyl)pyridin-2-yl) (3,4,5-trimethoxyphenyl)methanone]
- fold reduction in antiproliferative activity ([1]; compared to CH-2–1, average IC50): 13 fold

- IC50 ([1]; Homo sapiens): 3.8 nM
Molecule: COc1cc(C(=O)c2cccc(-c3ccc(C)cc3)n2)cc2c1OCCO2 [Compound 10, (8-Methoxy-2,3-dihydrobenzo[b][1,4]dioxin-6-yl)(6-(p-tolyl)-pyridin-2-yl)methanone]

- IC50 ([1]; Homo sapiens): 18.3 nM
Molecule: CCc1c(OC)cc(C(=O)c2cccc(-c3ccc(C)c(O)c3)n2)cc1OC [Compound 13, (4-Ethyl-3,5-dimethoxyphenyl)(6-(3-hydroxy-4-methylphenyl)-pyridin-2-yl)methanone]

- fold improvement of half-life in human liver microsomes [4]: 19 fold
- IC50 ([1]; Homo sapiens): 34.1 nM
Molecule: COc1cc(-c2n[nH]c3ccc(-c4ccc(C)c(O)c4)nc23)cc(OC)c1OC [Compound 22, 2-Methyl-5-(3-(3,4,5-trimethoxyphenyl)-1H-pyrazolo[4,3-b]-pyridin-5-yl)phenol]

- IC50 ([1]; Homo sapiens): 80.5 nM
Molecule: COc1cc(C(=O)c2nc(-c3ccc(C)c(O)c3)[nH]c2Br)cc(OC)c1OC [Compound 29, (5-Bromo-2-(3-hydroxy-4-methylphenyl)-1H-imidazol-4-yl)-(3,4,5-trimethoxyphenyl)methanone]

- IC50 ([1]; Homo sapiens): 4.2 nM
Molecule: COc1cc(C(=O)c2cncc(-c3ccc(C)cc3)n2)cc(OC)c1OC [Compound 35, (6-(p-Tolyl)pyrazin-2-yl)(3,4,5-trimethoxyphenyl)methanone]

- IC50 ([1]; Homo sapiens): 9.2 nM
Molecule: COc1cc(C(=O)c2cncc(-c3ccc(C)c(O)c3)n2)cc(OC)c1OC [Compound 40a, (6-(3-Hydroxy-4-methylphenyl)pyrazin-2-yl)(3,4,5-trimethoxyphenyl)methanone]

- IC50 ([1]; Homo sapiens): 33.7 nM
Molecule: COc1cc(C(=O)c2cncc(-c3cccc4[nH]ncc34)n2)cc(OC)c1OC [Compound 40c, (6-(1H-Indazol-4-yl)pyrazin-2-yl)(3,4,5-trimethoxyphenyl)-methanone]

- IC50 ([1]; Homo sapiens): 8.2 nM
Molecule: COc1cc(C(=O)c2ccnc(-c3ccc(C)c(O)c3)n2)cc(OC)c1OC [Compound 46a, (2-(3-Hydroxy-4-methylphenyl)pyrimidin-4-yl)(3,4,5-trimethoxyphenyl)methanone]

- IC50 ([1]; Homo sapiens): 26.3 nM
Molecule: COc1cc(C(=O)c2ccnc(-c3c[nH]c4ccccc34)n2)cc(OC)c1OC [Compound 46b, (2-(1H-Indol-3-yl)pyrimidin-4-yl)(3,4,5-trimethoxyphenyl)-methanone]

- fold improvement of half-life in human liver microsomes [4]: 3 fold
- IC50 ([1]; Homo sapiens): 7.7 nM
Molecule: COc1cc(C(=O)c2cc(C)cc(-c3ccc(C)cc3)n2)cc(OC)c1OC [Compound 50a, (4-Methyl-6-(p-tolyl)pyridin-2-yl)(3,4,5-trimethoxyphenyl)-methanone]

- fold improvement of half-life in human liver microsomes [4]: 3 fold
Molecule: COc1cc(C(=O)c2cc(OC)c(OC)c(OC)c2)nc(-c2ccc(C)cc2)c1 [Compound 54a, (4-Methoxy-6-(p-tolyl)pyridin-2-yl)(3,4,5-trimethoxyphenyl)-methanone]

- fold improvement of half-life in human liver microsomes [4]: 3 fold
Molecule: COc1cc(C(=O)c2cc(OC)c(OC)c(OC)c2)nc(-c2ccc(C)c(O)c2)c1 [Compound 55b, (6-(3-Hydroxy-4-methylphenyl)-4-methoxypyridin-2-yl)(3,4,5-trimethoxyphenyl)methanone]

Molecule: COc1cc(C(=O)c2nc(-c3ccc(C)c(O)c3)ccc2F)cc(OC)c1OC [Compound 60c, (3-Fluoro-6-(3-hydroxy-4-methylphenyl)pyridin-2-yl)(3,4,5-trimethoxyphenyl)methanone]
- CYP2C9 inhibition (CYP2C9): CYP2C9 (HLM, diclofenac substrate): 54.7%
- CYP2C19 inhibition (CYP2C19): CYP2C19 (HLM, omeprazole substrate): 49%
- effect on cell cycle distribution (A375/TxR cells [5]): dose-dependent accumulation of cells in the G2/M phase
- body weight during therapy ([6]; 10 or 20 mg/kg IP, 3 times/week, 18 days): without weight loss
- histology of major organs (lung, liver, kidney, heart, spleen), H&E [6]: no apparent pathological changes in the major organs
- average tumor weight (A375/TxR xenograft [7]; 10 mg/kg IP): 1.13 g
- average tumor weight (A375/TxR xenograft [7]; 20 mg/kg IP): 0.76 g
- tumor necrosis (H&E of excised tumors) (A375/TxR xenograft [7]): highly necrotic
- mice that developed liver metastases (A375/TxR xenograft [8]; 20 mg/kg IP): none
- lung metastasis (H&E) (A375/TxR xenograft [8]; 10 and 20 mg/kg IP): lung nodules were markedly sparse and of reduced size
- CYP2D6 inhibition (CYP2D6): CYP2D6 (HLM, dextromethorphan substrate): 11.9%
- CYP2B6 inhibition (CYP2B6): CYP2B6 (HLM, bupropion substrate): 12%
- AMES fluctuation test (TA1535): TA1535: no mutation
- effect on tubulin polymerization [3]: strongly inhibited microtubule polymerization
- AMES fluctuation test (TA98): TA98: no mutation
- AMES fluctuation test (TA1537): TA1537: no mutation
- CYP1A inhibition (CYP1A): CYP1A (HLM, phenacetin substrate): 50.9%
- CYP3A inhibition (CYP3A; midazolam substrate): CYP3A (HLM, midazolam substrate): 34.7%
- CYP3A inhibition (CYP3A; testosterone substrate): CYP3A (HLM, testosterone substrate): 51.8%
- AMES fluctuation test (A100): A100: no mutation

- IC50 ([1]; Homo sapiens): 60.8 nM
Molecule: COc1cc(C(=O)c2cc(F)cc(-c3ccc(C(F)F)cc3)c2)cc(OC)c1OC [Compound 64, (4′-(Difluoromethyl)-5-fluoro-[1,1′-biphenyl]-3-yl)(3,4,5-trimethoxyphenyl)methanone]

Molecule: COc1cc2c(c(OC)c1OC)-c1ccc(OC)c(=O)cc1[C@@H](NC(C)=O)CC2 [colchicine]
- effect on cell cycle distribution (A375/TxR cells [5]): normal cell cycle progression
- IC50 (M14/LCC6MDR1): > 1000 nM

- effect on tubulin polymerization [3]: increased rate of tubulin polymerization
Molecule: CC(=O)O[C@H]1C(=O)[C@@]2(C)[C@H]([C@H](OC(=O)c3ccccc3)[C@]3(O)C[C@H](OC(=O)[C@H](O)[C@@H](NC(=O)c4ccccc4)c4ccccc4)C(C)=C1C3(C)C)[C@]1(OC(C)=O)CO[C@@H]1C[C@@H]2O [paclitaxel, reference compound]
- effect on cell cycle distribution (A375/TxR cells [5]): normal cell cycle progression
- histology of major organs (lung, liver, kidney, heart, spleen), H&E [6]: no apparent pathological changes in the major organs
- increase of tumor volume vs vehicle (A375/TxR xenograft [7]; 10 mg/kg IP, 3 times/week, 18 days): approximately 5.3%
- average tumor weight (A375/TxR xenograft [7]; 10 mg/kg IP): 2.1 g
- tumor necrosis (H&E of excised tumors) (A375/TxR xenograft [7]): all viable
- mice that developed liver metastases (A375/TxR xenograft [8]; 10 mg/kg IP, vehicle 83%): 83%

Molecule: (6-(Indolin-6-yl)pyridin-2-yl)(3,4,5-trimethoxyphenyl)methanone [Compound 4b]
- IC50 (MDA-MB-231): 5.3 ± 1 nM
- IC50 (MDA-MB-453): 5.9 ± 1.4 nM
- metabolic stability in human liver microsome t1/2 ([4]; 0.5 mg/mL protein, 10 μM compound, NADPH): 15 ± 1.2 min
- IC50 ([1]; average over six cancer cell lines): 5.5 nM
- IC50 (A375): 5 ± 1 nM
- IC50 (SKBR3): 5.5 ± 1.2 nM
- metabolic stability in mouse liver microsome t1/2 [9]: 4.2 ± 0.00 min
- IC50 (M14): 5.6 ± 1.4 nM
- IC50 (RPMI7951): 5.9 ± 1.5 nM

From article PMC9206500 (Journal of medicinal chemistry, 2021)
